In ChEMBL document CHEMBL3407498, “Design, synthesis and 3D-QSAR studies of novel 1,4-dihydropyridines as TGFβ/Smad inhibitors” (Eur J Med Chem, 2015) one finds IC50 and inhibition data, which are given here for 53 compounds.

A short description of assay [1]: Inhibition of TGFbeta/Smad in TGFbeta-2/activin A-stimulated HEK293 cells preincubated for 2 hrs before stimulation measured after 20 to 22 hrs by firefly/renilla luciferase reporter assay. The format is cell-based. The following applies: Homo sapiens. A digest of the protocol: (§1)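 HEK293T cells co-transfected with SBE-4 firefly luciferase and TK-driven renilla luciferase plasmids, replated after 12-14 h, rested 2 h, then given compound, DMSO and TGFβ-2 or Activin A (10 ng/mL). Firefly and renilla signals read after 20-22 h by dual luciferase kit. Triplicate wells; data normalized to DMSO (0% inhibition), mean ± SD of 2-4 independent experiments.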
(A reporter such as luciferase makes a cellular process visible.)

The test system of assay [2] is HEK293. The assay can be described thus: Inhibition of TGFbeta/Smad in TGFbeta-2/activin A-stimulated HEK293 cells preincubated at 2.5 uM for 2 hrs before stimulation measured after 20 to 22 hrs by firefly/renilla luciferase reporter assay. The format is cell-based. The following applies: Homo sapiens. A digest of the protocol:
as §1

By IC50 is commonly meant the concentration that gives 50% inhibition. Higher therefore signals weaker potency in that assay. In general, inhibition refers to how much of the control response was suppressed. In the case of `CCCC(=O)C1=C(C)NC2=C(C(=O)CC(C)(C)C2)C1c1ccc(-c2ccccc2)cc1` (stereo not drawn), in assay [1], the half-inhibitory concentration (IC50) is 500 nM. The inhibition in assay [2] is 84%.
The compound `CCOC(=O)C1=C(C)NC2=C(C(=O)CC(C)(C)C2)C1c1cc(OC)c(OC)c(OC)c1` (stereo not drawn) gave an inhibition in assay [2] of 5%.
As for `CCCOC(=O)C1=C(C)NC2=C(C(=O)CC(C)(C)C2)C1c1ccc(-c2ccccc2)cc1` (stereo not drawn), the midpoint of inhibition in assay [1], the IC50, lay at 490 nM. In addition, the inhibition in assay [2] came to 93%.
As for `CC1=C(C(=O)OC(C)(C)C)C(c2ccc(-c3ccccc3)cc2)C2=C(CC(C)(C)CC2=O)N1` (stereo not drawn), the IC50 in assay [1] amounted to 670 nM. For the same compound, in assay [2], the inhibition turned out to be 84%.
The like results for `CCOC(=O)C1=C(C)NC2=C(C(=O)CC(C)(C)C2)C1c1ccc(-c2ccc(OC(F)(F)F)cc2)cc1` (stereo not drawn) were, in that order, 480 nM and 95%.
The like results for `CCOC(=O)C1=C(N)NC2=C(C(=O)CC(C)(C)C2)C1c1ccc(-c2ccccc2)cc1` (stereo not drawn) were, in that order, 1330 nM and 61%.
The like results for `CCOC(=O)C1=C(C)NC2=C(C(=O)CC(C)(C)C2)C1c1ccc(-c2ccccc2)cc1` (stereo not drawn) were, in that order, 850 nM and 83%.
As to `CCOC(=O)C1=C(C)NC2=C(C(=O)CC(C)(C)C2)C1c1ccc(-c2ccc(C(F)(F)F)cc2)cc1` (stereo not drawn), in assay [1], half-maximal inhibition (IC50) required 970 nM. In assay [2], this compound came in with an inhibition of 88%.
The like results for `CC1(C)CC(=O)C2=C(C1)NC1=C(C(=O)OC1)C2c1ccc(-c2ccccc2)cc1` (stereo not drawn) were, in that order, 4300 nM and 37%.
As for `CCOC(=O)C1=C(C)NC2=C(C(=O)CC(C)(C)C2)C1c1ccc(-c2ccc(C#N)cc2)cc1` (stereo not drawn), in assay [1], the IC50 came to 1790 nM. This compound displayed an inhibition in assay [2] of 52%.
Take `COC(=O)C1=C(C(=O)O)NC2=C(C(=O)CC(C)(C)C2)C1c1ccc(-c2ccccc2)cc1` (stereo not drawn): the inhibition in assay [2] is 4%.
Still for that read-out and setting: next, `CCOC(=O)C1=C(C)NC2=C(C(=O)CC(C)(C)C2)C1c1ccc(O)c(OC)c1` (stereo not drawn): 8%; `CCNC(=O)C1=C(C)NC2=C(C(=O)CC(C)(C)C2)C1c1ccc(-c2ccccc2)cc1` (stereo not drawn): 31%.
Turning to `CC1=C(C(=O)OCC(C)C)C(c2ccc(-c3ccccc3)cc2)C2=C(CC(C)(C)CC2=O)N1` (stereo not drawn), the IC50 in assay [1] is 420 nM.
Regarding `CCC(=O)C1=C(CC)NC2=C(C(=O)CC(C)(C)C2)C1c1ccc(-c2ccccc2)cc1` (stereo not drawn), in assay [1], the IC50 stood at 1630 nM. This compound registered an inhibition in assay [2] of 62%.
Turning to `CCOC(=O)C1=C(C)NC2=C(C(=O)CC(C)(C)C2)C1c1ccccc1OC(F)(F)F` (stereo not drawn), the inhibition in assay [2] came to 9%.
`CCOC(=O)C1=C(C)NC2=C(C(=O)CC(C)(C)C2)C1c1ccc(C(C)(C)C)cc1` (stereo not drawn): the inhibition in assay [2] amounted to 90%.
In turn, `CCOC(=O)C1=C(C)NC2=C(C(=O)CC(C)(C)C2)C1c1ccc(-c2ccncc2)cc1` (stereo not drawn) registered an IC50 in assay [1] of 6140 nM. In assay [2], the inhibition is 27%.
`CCOC(=O)C1=C(C)NC2=C(C(=O)CC(C)(C)C2)C1c1ccc(-c2ccc(S(C)(=O)=O)cc2)cc1` (stereo not drawn) gave an IC50 in assay [1] of 2760 nM. Also, in assay [2], the inhibition worked out at 44%.
For the compound `CC1(C)CC(=O)C2=C(C1)NC1=C(C(=O)CC(C)(C)C1)C2c1ccccc1`, the inhibition in assay [2] was 21%.
Same read-out and setting: next, `COC(=O)C1=C(C)NC2=C(C(=O)CC(C)C2)C1c1ccc(-c2ccccc2)cc1` (stereo not drawn): 21%.
In assay [1], `CCOC(=O)C1=C(COC)NC2=C(C(=O)CC(C)(C)C2)C1c1ccc(-c2ccccc2)cc1` (stereo not drawn) gave an IC50 of 1890 nM. In addition, the inhibition in assay [2] was 78%.
Take `C#Cc1ccc(C2C(C(=O)OCC)=C(C)NC3=C2C(=O)CC(C)(C)C3)cc1` (stereo not drawn): in assay [1], the IC50 was determined as 1710 nM. Moreover, the inhibition in assay [2] was 59%.
The like results for `CCCCC(=O)C1=C(C)NC2=C(C(=O)CC(C)(C)C2)C1c1ccc(-c2ccccc2)cc1` (stereo not drawn) were, in that order, 560 nM and 80%.
The like results for `COC(=O)C1=C(C(=O)OC)C(c2ccc(-c3ccccc3)cc2)C2=C(CC(C)(C)CC2=O)N1` (stereo not drawn) were, in that order, 2010 nM and 46%.
The like results for `CCOC(=O)C1=C(C(=O)OCC)C(c2ccc(-c3ccccc3)cc2)C2=C(CC(C)(C)CC2=O)N1` (stereo not drawn) were, in that order, 1800 nM and 56%.
Consider `CCOC(=O)C1=C(C)NC2=C(C(=O)CC(C)(C)C2)C1c1ccc(-c2ccc(OC)cc2)cc1` (stereo not drawn), for which, in assay [1], half-maximal inhibition (IC50) required 420 nM. Moreover, in assay [2], the inhibition was 93%.
The corresponding values for `C=CCOC(=O)C1=C(C)NC2=C(C(=O)CC(C)(C)C2)C1c1ccc(-c2ccccc2)cc1` (stereo not drawn) are 620 nM and 91%.
Compound `CCNCC1=C(C(=O)OCC)C(c2ccc(-c3ccccc3)cc2)C2=C(CC(C)(C)CC2=O)N1` (stereo not drawn) showed a 50% inhibitory concentration (IC50) in assay [1] of 3440 nM. Further, the inhibition in assay [2] came out at 64%.
The like results for `CCOC(=O)C1=C(C)NC2=C(C(=O)CC(C)(C)C2)C1c1ccc(-c2ccc(Cl)cc2)cc1` (stereo not drawn) were, in that order, 760 nM and 91%.
The like results for `CCN1CC2=C(C1=O)C(c1ccc(-c3ccccc3)cc1)C1=C(CC(C)(C)CC1=O)N2` (stereo not drawn) were, in that order, 5030 nM and 25%.
The corresponding values for `CCCNCC1=C(C(=O)OCC)C(c2ccc(-c3ccccc3)cc2)C2=C(CC(C)(C)CC2=O)N1` (stereo not drawn) are 1600 nM and 57%.
In assay [1], `CC1(C)CC(=O)C2=C(C1)NC1=C(C(=O)N(Cc3ccccc3)C1)C2c1ccc(-c2ccccc2)cc1` (stereo not drawn) returned an IC50 of 870 nM. The compound also registered an inhibition in assay [2] of 82%.
The corresponding values for `CCOC(=O)C1=C(C)NC2=C(C(=O)CC(C)(C)C2)C1c1ccc(-c2ccc(N(C)C)cc2)cc1` (stereo not drawn) are 330 nM and 95%.
For `CCCCCCCCCCCCOC(=O)C1=C(C)NC2=C(C(=O)CC(C)(C)C2)C1c1ccc(-c2ccccc2)cc1` (stereo not drawn), the inhibition in assay [2] worked out at 0%.
Compound `CCOC(=O)C1=C(C)NC2=C(C(=O)CC(C)(C)C2)C1c1ccc(-c2ccc(C)cc2)cc1` (stereo not drawn) showed an IC50 in assay [1] of 350 nM. The same compound registered an inhibition in assay [2] of 94%.
For the compound `CC1(C)CC(=O)C2=C(C1)NC1=C(C(=O)c3ccccc31)C2c1ccccc1` (stereo not drawn), in assay [2], the inhibition came to 11%.
The same measure, in the same setting: next, `CCCOCCOC(=O)C1=C(C)NC2=C(C(=O)CC(C)(C)C2)C1c1ccc(-c2ccccc2)cc1` (stereo not drawn): 0%.
As for `CCOC(=O)C1=C(N)NC2=C(C(=O)CC(C)(C)C2)C1c1ccc(C(C)(C)C)cc1` (stereo not drawn), in assay [1], the IC50 was determined as 510 nM. In assay [2], this compound gave an inhibition of 89%.
`CCOC(=O)C1=C(C)NC2=C(C(=O)CC(C)(C)C2)C1c1ccc(-c2ccc(F)cc2)cc1` (stereo not drawn) came in with an IC50 in assay [1] of 1230 nM. In assay [2], this compound yielded an inhibition of 74%.
In the case of `CCOC(=O)C1=C(C)NC2=C(C(=O)CC(C)(C)C2)C1c1ccc(-c2ccc(O)cc2)cc1` (stereo not drawn), the IC50 in assay [1] is 730 nM. The inhibition in assay [2] amounted to 74%.
In assay [2], `CCN(CC)CCN1C2=C(C(=O)CC(C)(C)C2)C(c2ccccc2)C2=C1CC(C)(C)CC2=O` had an inhibition of 12%.
For `CC1=C(C(=O)OC2CCCC2)C(c2ccc(-c3ccccc3)cc2)C2=C(CC(C)(C)CC2=O)N1` (stereo not drawn), the IC50 in assay [1] was determined as 1110 nM. In assay [2], this compound showed an inhibition of 77%.
The like results for `CC1=C(C(=O)NCc2ccccc2)C(c2ccc(-c3ccccc3)cc2)C2=C(CC(C)(C)CC2=O)N1` (stereo not drawn) were, in that order, 5190 nM and 32%.
On to `CC1(C)CC(=O)C2=C(C1)NC1=C(C(=O)NC1)C2c1ccc(-c2ccccc2)cc1` (stereo not drawn), for which the inhibition in assay [2] was found to be 28%.
`CCOC(=O)C1=C(C)NC2=C(C(=O)CC(C)(C)C2)C1c1ccccc1` (stereo not drawn): the inhibition in assay [2] is 2%.
Compound `CC1=C(C(=O)OC(C)C)C(c2ccc(-c3ccccc3)cc2)C2=C(CC(C)(C)CC2=O)N1` (stereo not drawn) came in with an IC50 in assay [1] of 660 nM. Besides, in assay [2], the inhibition came to 85%.
In assay [2], `CCOCCOC(=O)C1=C(C)NC(C)=C(C(=O)OCCOCC)C1c1ccccc1OC(F)(F)F` displayed an inhibition of 4%.
The same measure, in the same setting: next, `CCOC(=O)C1=C(C)NC2=C(C(=O)NCC2)C1c1ccc(-c2ccccc2)cc1` (stereo not drawn): 21%.
In assay [1], `CC1(C)CC(=O)C2=C(C1)NC1=C(C(=O)c3ccccc31)C2c1ccc(-c2ccccc2)cc1` (stereo not drawn) gave an IC50 of 1260 nM. In assay [2], this compound displayed an inhibition of 70%.
The corresponding values for `CC1=C(C#N)C(c2ccc(-c3ccccc3)cc2)C2=C(CC(C)(C)CC2=O)N1` (stereo not drawn) are 2950 nM and 44%.
The corresponding values for `CCOC(=O)C1=C(C)NC2=C(C(=O)CC(C)(C)C2)C1c1ccc(-c2ccc(Br)cc2)cc1` (stereo not drawn) are 460 nM and 94%.
As for `CCOC(=O)C1=C(C(=O)O)NC2=C(C(=O)CC(C)(C)C2)C1c1ccc(-c2ccccc2)cc1` (stereo not drawn), the inhibition in assay [2] amounted to 0%.
